Assay outcomes (PubChem)
SDO1 yeast rescue – restores growth of sdo1-depleted yeast; S. cerevisiae sdo1-depleted JHY4D growth rescue, OD600 30 h; active compounds read high; pdr5 snq2 efflux-pump mutant strain; z-score at 10 µM; actives 0.21% (n = 140,000); AID 817;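 active means z-score above 3 at both the 24 hr and the 30 hr optical density reads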;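 further: z-score against mean and SD of all compound wells on the same plate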
PTEN del growth – suppresses growth of cells with PTEN deletion; AID 827; actives 1.2% (n = 140,000); viability, % at 10 µM; HCT116 PTEN-null viability, CellTiter-Glo, 60 h; active compounds read low;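 active means viability at or below a set limit, 4 SD under the median of all tested compounds, cut at about 3.7% in these data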;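 further: PTEN knockout HCT116 line with beta catenin targeted HCT116 as companion control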
HCT116 bCat-KO – beta-catenin-lacking colon tumor cell growth suppression; HCT116 beta-catenin knockout viability, CellTiter-Glo, 60 h; active compounds read low; viability, % at 10 µM; actives 1.5% (n = 140,000); AID 818;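 active means viability at or under a set limit, the compound median less 4 SD, cut at about 6% in these data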;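 further: 0% = Hyamine 1622 control at 20 µM and 100% = untreated cell control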
BB579 growth dn – yeast BB579 growth reduction in restrictive medium | S. cerevisiae BB579 growth, OD615, 48 h | inhibition, % at 10 µM | actives 0.51% (n = 140,000);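 active means inhibition above a set limit, 3 SD over the mean compound inhibition, cut at about 44% in these data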
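Test system: Saccharomyces cerevisiae DeaD strain BB579, replicative lifespan model yeast | Buffer or medium: Restrictive CSMM-D medium | Doses: One dose, 10 µM compound with 0.25% DMSO | Incubation: 48 h exposure, 30 °C | Detection: Culture absorbance at 615 nm | Control set: Amphotericin B at 10 µg/mL as positive control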
Yeast lifespan up – yeast lifespan extension. S. cerevisiae growth with nicotinamide, OD615; deaD strain in restrictive glucose medium. inhibition of the nicotinamide effect, % at 10 µM. actives 0.68% (n = 130,000);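 active means inhibition above a set limit, placed 3 SD over the median of all compounds, cut at about 26% in these data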;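 further: 0% = nicotinamide-treated wells and 100% = cells grown without nicotinamide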
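Measured by: optical density (absorbance) at 615 nm; System: modified budding yeast, DeaD strain; Medium: restrictive CSMM-D dextrose medium; Timing: 4 h preincubation then 48 h treatment at 30 °C.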
* = called active by the depositor; . = not tested or not shown; + = active, no number. Hits are enriched below; roughly 2.8% of the tested compounds scored in any of these assays.

SMILES | SDO1 yeast rescue | PTEN del growth | HCT116 bCat-KO | BB579 growth dn | Yeast lifespan up
COCCSc1ccccc1C(=O)N1CCN(Cc2ccc3c(c2)OCO3)CC1 | 0.42 | 89 | 93 | 2 | -7
CC(C)C[C@H](NC(=O)OC(C)(C)C)C(=O)N/N=C/C1=Cc2ccccc2OC1C (stereo partly drawn) | -1.3 | 50 | 58 | -53 | 0
CCOC(=O)N1CCC(=C2c3ccc(Cl)cc3CCc3cccnc32)CC1 | -2.1 | 44 | 58 | -56 | 33*
O=C(O)C1C2C=CC(O2)C1C(=O)NC1CCCc2ccccc21 (stereo not drawn) | -0.71 | 92 | 89 | 77* | -12
N/C(Cc1ccc(Cl)cc1)=N\OC(=O)c1ccc2ccccc2c1 | -1.1 | 57 | 55 | -5 | -4
CC(=O)N(Cc1ccc(F)cc1)C1=C(NCCc2ccccc2)C(=O)c2ccccc2C1=O | -2 | 2.3* | 1.9* | -99 | 23
O=C(c1ccc(N2CCN(CCO)CC2)nc1)N1CCOCC1 | 0 | 101 | 94 | -1 | -1
Cc1ccc(C(=O)/C=C/c2ccc(Br)cc2)o1 | 0.62 | 1.4* | 2.2* | -45 | -4
O=C(NCc1cccnc1)C(=O)NCC(c1ccco1)N1CCN(c2ccc(F)cc2)CC1 (stereo not drawn) | 0.03 | 99 | 97 | -4 | 11
Cc1ccc(C2C(C(N)=S)=C(N)OC3=C2C(=O)CC(C)(C)C3)cc1 (stereo not drawn) | 0.85 | 93 | 98 | 4 | -1
CC1(C)SCC2C(=O)N3C(CSC3(C)C)C(=O)N21 (stereo not drawn) | 1.2 | 103 | 105 | -31 | -6
CCN(CC#CCC1(O)c2ccccc2-c2ccccc21)C(C)C | 1.4 | 87 | 84 | -30 | -2
COCCCNS(=O)(=O)c1ccc2c3c(cccc13)C(=O)S2 | 0.49 | 92 | 89 | -14 | -5
Cc1sc2ncnc(NCC(C)(C)N3CCOCC3)c2c1C | 0.74 | 42 | 29 | -6 | -9
O=S(=O)(Nc1nc2ccccc2nc1Nc1cccc(S(=O)(=O)N2CCCCC2)c1)c1ccccc1 | -0.09 | 26 | 32 | -10 | 8
CCC(Sc1nc2cc3c(cc2c(=O)n1Cc1ccco1)OCO3)C(=O)Nc1cccc(OC)c1 (stereo not drawn) | 0.33 | 1.7* | 1.7* | -63 | 4
COC(=O)c1ccc(/C=C/C(=O)c2cccc(OC)c2)cc1 | -1.3 | 1.9* | 2.1* | 0 | -1
CC(=O)c1c(C)[nH]c(C(=O)CSc2nc3ccc(C)cc3[nH]2)c1C | 0.15 | 83 | 90 | -40 | -10
CC(C)(C)C(=O)Nc1ccc(C(=O)NNC(=O)Cc2ccccc2)cc1 | 0.61 | 90 | 93 | -25 | -9
Cc1cc([N+](=O)[O-])nn1Cc1ccc(C(=O)N/N=C/c2ccc(O)cc2O)cc1 | 1.1 | 15 | 11 | -29 | -1
CCCCCCNC(=O)CCCCCNS(=O)(=O)c1ccc(OC)cc1 | 0.5 | 93 | 93 | -16 | 4
CCOC(=O)c1nn(-c2ccccc2)c2nnc(Cc3ccccc3)c(=O)n12 | -1.6 | 94 | 103 | -13 | 32*
O=C(NCCCN1CCOCC1)C(=O)N/N=C/c1c2ccccc2cc2ccccc12 | 0.02 | 2.2* | 1.6* | -19 | -2
Cc1ccc(S(=O)(=O)NCCC(=O)Nc2cccc(Cl)c2)cc1 | -0.39 | 101 | 97 | -17 | -3
O=C(c1ccc(-c2ccccc2)cc1)c1ccccc1C(=O)N1CCOCC1 | -1.3 | 84 | 85 | -43 | -24
SMILES | SDO1 yeast rescue | PTEN del growth | HCT116 bCat-KO | BB579 growth dn | Yeast lifespan up
COc1ccc(-c2c3c(nc4sc5c(Cl)nc(C)nc5c24)CCC3)cc1 | -0.46 | 1.5* | 1.2* | -47 | -3
CCOC(=O)C1CCCN(c2cc(NCCCO)c([N+](=O)[O-])c3nonc23)C1 (stereo not drawn) | 0.06 | 95 | 93 | -28 | 1
CN1CC=C2C(C#N)=C(N)C(C#N)(C#N)[C@H](c3cccc(Cl)c3)C2C1 (stereo partly drawn) | 0.67 | 87 | 85 | -17 | -9
COc1cccc(N(C(=O)CS(=O)CC(=O)Nc2ccc(F)cc2)C(C(=O)NC2CCCCC2)c2cccs2)c1 (stereo not drawn) | 0.05 | 83 | 82 | -30 | 6
O=C(Oc1cc(=O)n2ccccc2n1)c1ccccc1 | 0.58 | 94 | 97 | -17 | 43*
CCC(C)NC(=O)CSc1nc(-c2cccs2)cc(C(F)(F)F)n1 (stereo not drawn) | 0 | 91 | 91 | -33 | -12
CCOC(=O)N1CCN(C(=O)Cn2nc(C)c3sc4ccccc4c3c2=O)CC1 | 1.3 | 90 | 97 | 45* | -6
O=C(Oc1ccc(Cl)c2cccnc12)N1CCOCC1 | 0.3 | 83 | 88 | -31 | -6
c1cc2c(cc1C1CCCCC1)c1c3n2CCCNC3CCC1 (stereo not drawn) | -2.5 | 0.7* | 0.5* | 68* | .
CCOc1cc(CNC2CCCC2)cc(Cl)c1OCc1ccccc1 | -1 | 1.8* | 1.6* | -13 | -12
Cc1cc(N2C(=O)CC(Cc3ccccc3)C2=O)no1 (stereo not drawn) | 0.59 | 104 | 94 | -9 | +
CC(=O)NC1=C(N(C)C2CCS(=O)(=O)C2)C(=O)c2ccccc2C1=O (stereo not drawn) | 1.2 | 3.4* | 3.5* | 5 | 5
CCOC(=O)c1ccc(N=c2sc(C(=O)OC)cc(=O)n2CCCN2CCOCC2)cc1 | -1.1 | 8 | 6.0* | -51 | -9
CCOC(=O)c1c(NC(=O)C2C3CCC(O3)C2C(=O)O)sc(C)c1-c1ccc(F)cc1 (stereo not drawn) | 0.58 | 89 | 95 | -40 | -10
O=C(CSc1nc2ccccc2[nH]1)Nc1ccc(F)cc1 | -0.28 | 92 | 90 | -56 | -3
COc1ccc(C(=O)C(CN2CCOCC2)c2ccccc2)cc1F (stereo not drawn) | -1 | 1.3* | 1.6* | -42 | 79*
O=C(CCCSc1ccccc1)Nc1nc(-c2ccccn2)cs1 | -2.2 | . | 15 | 57* | -5
O=C(NC(=S)NNC(=O)c1ccccc1O)c1ccco1 | 1.9 | 16 | 16 | -58 | 82*
CN(CC(=O)O/N=C(\N)c1ccc([N+](=O)[O-])cc1)S(=O)(=O)c1ccc2ccccc2c1 | -2 | 108 | 104 | -32 | -10
O=S(=O)(Nc1nc2ccccc2nc1Cl)c1ccccc1 | 1.1 | 95 | 98 | -4 | 30*
CCOC(=O)c1c(NC(=O)c2cccnc2)sc(C)c1C | -1.1 | 82 | 77 | -27 | -23
C/C(=N/OCO/N=C(/C)c1ccc(F)cc1)c1ccc(F)cc1 | -0.99 | 72 | 71 | -11 | 0
CCCCC(=O)Nc1ccc(C(=O)NNC(=S)NC(=O)c2cccs2)cc1 | 1.2 | 44 | 41 | -23 | 36*
Cc1ccc(C2CC2c2n[nH]c(=S)n2-c2cccc(Cl)c2)cc1 (stereo not drawn) | -1.9 | 89 | 84 | -17 | -2
Cc1ccc(NS(=O)(=O)c2cc(C(=O)Nc3cccc(N(C)S(C)(=O)=O)c3)ccc2C)c(C)c1 | -0.07 | 77 | 83 | -35 | 5
COc1ccc(NCc2nnc(SCC(=O)Nc3nc(-c4ccccc4)cs3)n2-c2ccccc2)cc1 | -0.79 | 1.8* | 1.3* | -10 | 9
